In ChEMBL document CHEMBL1142312, “Anti-Plasmodium activity of tetrazolium salts” (Bioorg Med Chem, 2008):

Experiments:
Plasmodium falciparum = assay: Antimalarial activity against Plasmodium falciparum in LDH reporter assay; assay type: functional, organism-based; conditions: Plasmodium falciparum
Summary of the method: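 P. falciparum line ItG cultured in O+ human erythrocytes in RPMI-1640 with 10% human serum and 50 μM hypoxanthine. Twofold serial dilutions from 10 mg/mL DMSO stock, 2% hematocrit, 2% parasitemia. Incubated 72 h at 37 °C under 95% N2/3% CO2/2% O2. Parasite LDH assay read at 650 nm after 1 h. IC50 by non-linear regression, mean ± SE of four determinations.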

[1] = Toxicity in CHO cells; assay type: cell-based, Cricetulus griseus; conditions: Chinese hamster (Cricetulus griseus), CHO cells
Summary of the method: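 CHO cells grown to 50% confluency in RPMI-1640 with 10% fetal calf serum, 25 mM Hepes and gentamicin. Serial dilutions made from a 10 mg/mL DMSO stock; DMSO-only controls. After 48 h, MTT (10 mg/mL in medium) added for 1 h, then DMSO added and absorbance read at 650 nm. IC50 by non-linear regression of dose–response; mean ± SE of four determinations.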

[2] = Ratio of IC50 for CHO cells to IC50 for Plasmodium falciparum; assay type: functional

Row | SMILES | IC50 (Plasmodium falciparum) | IC50 [1] | Ratio IC50 [2]
1 | Fc1ccc(-[n+]2nc(-c3ccc(-c4ccccc4)cc3)nn2-c2ccccc2)cc1.[Cl-] | 0.81 µM | 4.1 µM | 5.1
2 | Fc1ccc(-[n+]2nc(-c3ccccc3)nn2-c2ccccc2)cc1.[Cl-] | 0.93 µM | 39 µM | 41.9
3 | Fc1ccc(-[n+]2nc(-c3ccc(OCc4ccccc4)cc3)nn2-c2ccccc2)cc1.[Cl-] | 0.47 µM | 16 µM | 34
4 | Fc1ccc(-[n+]2nc(-c3cccc4ccccc34)nn2-c2ccccc2)cc1.[Cl-] | 0.83 µM | 32 µM | 38.6
5 | Fc1ccccc1-[n+]1nc(-c2ccccc2)nn1-c1ccccc1.[Cl-] | 0.39 µM | 44 µM | 112.8
6 | COc1ccc(-n2nc(-c3ccc(-c4ccccc4)cc3)n[n+]2-c2ccc(F)cc2)cc1.[Cl-] | 1.7 µM | 19 µM | 11.2
7 | COc1ccc(-[n+]2nc(-c3ccc(-c4ccccc4)cc3)nn2-c2ccccc2)cc1.[Cl-] | 0.43 µM | 19 µM | 44.2
8 | Clc1cccc(-c2nn(-c3ccc(OCc4ccccc4)cc3)[n+](-c3ccccc3)n2)c1.[Cl-] | 0.41 µM | 38 µM | 92.7
9 | CC(C)c1nn(-c2ccccc2)[n+](-c2ccccc2)n1.[Br-] | 102 µM | 377 µM | 3.7
10 | [Cl-].c1ccc(COc2ccc(-c3nn(-c4ccc(OCc5ccccc5)cc4)[n+](-c4ccccc4)n3)cc2)cc1 | 0.23 µM | 0.96 µM | 4.2
11 | CCCCCCCCCCCOc1ccc(-c2nn(-c3ccccc3)[n+](-c3ccccc3)n2)cc1.[Cl-] | 4 µM | 0.4 µM | 0.1
12 | CCCCCCc1nn(-c2ccccc2)[n+](-c2ccccc2)n1.[Br-] | 3.4 µM | 21 µM | 6.2
13 | Clc1cccc(-[n+]2nc(-c3ccc(-c4ccccc4)cc3)nn2-c2ccccc2)c1.[Cl-] | 0.115 µM | 10 µM | 87
14 | COc1cc(-c2nn(-c3ccccc3)[n+](-c3ccc(Cl)cc3)n2)ccc1OCc1ccccc1.[Cl-] | 3.8 µM | 32 µM | 8.4
15 | Clc1ccc(-[n+]2nc(-c3ccc(OCc4ccccc4)cc3)nn2-c2ccccc2)cc1.[Cl-] | 1.14 µM | 4.6 µM | 4
16 | Clc1cccc(-c2nn(-c3ccccc3)[n+](-c3ccccc3)n2)c1.[Cl-] | 0.46 µM | 43 µM | 93.5
17 | Fc1cccc(-[n+]2nc(-c3ccc(-c4ccccc4)cc3)nn2-c2ccccc2)c1.[Cl-] | 0.26 µM | 4.9 µM | 18.8
18 | Brc1cccc(-[n+]2nc(-c3ccccc3)nn2-c2ccccc2)c1.[Cl-] | 0.6 µM | 6.4 µM | 10.7
19 | Clc1cccc(-n2nc(-c3ccccc3)n[n+]2-c2cccc(Cl)c2)c1.[Cl-] | 0.5 µM | 36 µM | 72
20 | COc1cc(-c2nn(-c3ccccc3)[n+](-c3cccc(F)c3)n2)ccc1OCc1ccccc1.[Cl-] | 3.2 µM | 6.5 µM | 2
21 | Clc1cccc(-n2nc(-c3ccc(OCc4ccccc4)cc3)n[n+]2-c2cccc(Cl)c2)c1.[Cl-] | 1.3 µM | 21 µM | 16.2
22 | Fc1ccccc1-[n+]1nc(-c2ccc(-c3ccccc3)cc2)nn1-c1ccccc1.[Cl-] | 0.36 µM | 8 µM | 22.2

Row | SMILES | IC50 (Plasmodium falciparum) | IC50 [1] | Ratio IC50 [2]
23 | COc1cc(-c2nn(-c3ccccc3)[n+](-c3ccccc3F)n2)ccc1OCc1ccccc1.[Cl-] | 2.2 µM | 2.7 µM | 1.2
24 | Fc1cccc(-[n+]2nc(-c3ccc(OCc4ccccc4)cc3)nn2-c2ccccc2)c1.[Cl-] | 0.42 µM | 4.3 µM | 10.2
25 | COc1ccc(-n2nc(-c3ccc(OCc4ccccc4)cc3)n[n+]2-c2cccc(Cl)c2)cc1.[Cl-] | 0.29 µM | 16 µM | 55.2
26 | COc1ccc(-n2nc(-c3ccccc3)n[n+]2-c2ccccc2)cc1.[Cl-] | 0.8 µM | 6.5 µM | 8.1
27 | COc1cc(-c2ccc(-n3nc(-c4ccc([N+](=O)[O-])cc4)n[n+]3-c3ccc([N+](=O)[O-])cc3)c(OC)c2)ccc1-n1nc(-c2ccc([N+](=O)[O-])cc2)n[n+]1-c1ccc([N+](=O)[O-])cc1 | – | 1.3 µM | –
28 | [Cl-].c1ccc(COc2ccc(-n3nc(-c4ccc(-c5ccccc5)cc4)n[n+]3-c3ccccc3)cc2)cc1 | 0.261 µM | 1.7 µM | 6.5
29 | Clc1cccc(-[n+]2nc(-c3ccccc3)nn2-c2ccc(OCc3ccccc3)cc2)c1.[Cl-] | 0.1 µM | 14 µM | 140
30 | O=[N+]([O-])c1ccc(-c2nn(-c3ccccc3)[n+](-c3ccccc3)n2)cc1.[Cl-] | 14 µM | 31 µM | 2.2
31 | Clc1cccc(-[n+]2nc(-c3ccccc3)nn2-c2ccccc2)c1.[Cl-] | 0.84 µM | 6.3 µM | 7.5
32 | Fc1cccc(-[n+]2nc(-c3ccccc3)nn2-c2ccccc2)c1.[Cl-] | 2.2 µM | 36 µM | 16.4
33 | [Cl-].c1ccc(COc2ccc(-n3nc(-c4ccccc4)n[n+]3-c3ccccc3)cc2)cc1 | 0.2 µM | 37 µM | 185
34 | Fc1ccccc1-[n+]1nc(-c2ccc(OCc3ccccc3)cc2)nn1-c1ccccc1.[Cl-] | 0.14 µM | 8 µM | 57.1
35 | Clc1ccc(-[n+]2nc(-c3ccc(-c4ccccc4)cc3)nn2-c2ccccc2)cc1.[Cl-] | 0.41 µM | 16 µM | 39
36 | Clc1ccc(-[n+]2nc(-c3ccccc3)nn2-c2ccccc2)cc1.[Cl-] | 0.63 µM | 39 µM | 61.9
37 | COc1ccc(-n2nc(-c3ccc(-c4ccccc4)cc3)n[n+]2-c2ccc(Cl)cc2)cc1.[Cl-] | 0.4 µM | 12 µM | 30
38 | COc1ccc(-n2nc(-c3ccc(OCc4ccccc4)cc3)n[n+]2-c2ccccc2)cc1.[Cl-] | 0.32 µM | 9 µM | 28.1
39 | Brc1cccc(-[n+]2nc(-c3ccc(OCc4ccccc4)cc3)nn2-c2ccccc2)c1.[Cl-] | 0.4 µM | 8.1 µM | 20.3
40 | COc1cc(-c2nn(-c3ccccc3)[n+](-c3cccc(Cl)c3)n2)ccc1OCc1ccccc1.[Cl-] | 0.69 µM | 8 µM | 11.6
41 | CCCCCCCCCCCOc1cccc(-c2nn(-c3ccccc3)[n+](-c3ccccc3)n2)c1.[Cl-] | 2.5 µM | 5 µM | 2
42 | [Cl-].c1ccc(-n2nc(C3CCCCC3)n[n+]2-c2ccccc2)cc1 | 6.2 µM | 25 µM | 4
43 | COc1cc(-c2ccc(-n3nc(-c4ccccc4)n[n+]3-c3ccccc3)c(OC)c2)ccc1-n1nc(-c2ccccc2)n[n+]1-c1ccccc1 [TETRAZOLIUM BLUE CHLORIDE] | 3.8 µM | > 100 µM | –
